One block for each compound: values may come before it.
Tests used:
[1] = system: Panel (Carcinoma cell lines); test: Mean graph midpoint for growth inhibition of all human cancer cell lines.; assay type: functional
How it was run: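 Mean graph midpoint: the average GI50 (molar) over all human cancer cell lines successfully tested in the 60 cell line panel, expressed as log GI50.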

[2] = system: DU-145; test: Cytotoxicity against prostate DU-145 cell line; assay type: functional; settings: Homo sapiens
How it was run: (§1)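 Tested in the 60 human cancer cell line panel, after a preliminary one-dose screen in three cell lines. The value is the molar concentration giving 50% growth inhibition (GI50), reported as log GI50 for each cell line.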

[3] = system: SNB-75; test: Cytotoxicity against prostate CNS SNB-75 cell line; assay type: functional; settings: Homo sapiens; how it was run: as §1
[4] = system: MDA-MB-435 (human); test: Cytotoxicity against breast MDA-MB-435 cell line
[5] = system: SF-539; test: Cytotoxicity against CNS SF-539 cell line; assay type: functional; settings: Homo sapiens; how it was run: as §1
[6] = system: OVCAR-3; test: Cytotoxicity against ovarian OVCAR-3 cell line; assay type: functional; settings: Homo sapiens; how it was run: as §1
[7] = system: OVCAR-4; test: Cytotoxicity against […] OVCAR-4 cell line; assay type: functional; settings: Homo sapiens; how it was run: as §1
[8] = system: HOP-62; test: Cytotoxicity against lung HOP-62 cell line; assay type: functional; settings: Homo sapiens; how it was run: as §1
[9] = system: UACC-62; test: Cytotoxicity against melanoma UACC-62 cell line; assay type: functional; settings: Homo sapiens; how it was run: as §1
[10] = system: NCI-H322M; test: Cytotoxicity against lung […] cell line; assay type: functional; settings: Homo sapiens; how it was run: as §1
[11] = system: SN12C; test: Cytotoxicity against renal SN12C cell line; assay type: functional; settings: Homo sapiens; how it was run: as §1
[12] = system: SR; test: Cytotoxicity against leukemia SR cell line; assay type: functional; settings: Homo sapiens; how it was run: as §1
[13] = system: HCT-116; test: Cytotoxicity against colon HCT116 cell line; assay type: functional; settings: Homo sapiens; how it was run: as §1
[14] = in the assay text read “CNS” for “prostate CNS”

SMILES: COc1cc2c(cc1OC)[C@@H]1OC[C@H]([C@@H]2c2cc(OC)c(OC)c(OC)c2)[C@@H]1CO
GI50 [1]: > 100 µM

SMILES: COc1cc2c(cc1OC)[C@H]1c3cc(OC)c(OC)c(OC)c3OC[C@H]1[C@H](CO)C2
GI50 [2]: 22.9 µM | GI50 [3, 14]: 3.63 µM | GI50 [4]: 18.2 µM | GI50 [5]: 24.5 µM | GI50 [6]: 15.1 µM | GI50 [7]: 1.95 µM | GI50 [1]: 20 µM | GI50 [8]: 60.3 µM | GI50 [9]: 20 µM | GI50 [10]: 8.71 µM | GI50 [11]: 25.1 µM | GI50 [12]: 18.2 µM | GI50 [13]: 22.4 µM

SMILES: COc1cc2c(c(OC)c1OC)OC[C@H]1[C@H](COC(C)=O)Cc3cc4c(cc3[C@@H]21)OCO4
GI50 [2]: 70.8 µM | GI50 [4]: 39.8 µM | GI50 [5]: 57.5 µM | GI50 [6]: 56.2 µM | GI50 [7]: 47.9 µM | GI50 [1]: 40.7 µM | GI50 [8]: 67.6 µM | GI50 [9]: 31.6 µM | GI50 [11]: 40.7 µM | GI50 [12]: 21.9 µM | GI50 [13]: 61.7 µM

SMILES: COc1ccc(C23OCC24C2COC(c5cc(OC)c(OC)cc53)C24)cc1OC (stereo unspecified)
GI50 [2]: > 100 µM | GI50 [4]: > 100 µM | GI50 [5]: > 100 µM | GI50 [6]: > 100 µM | GI50 [1]: > 100 µM | GI50 [8]: > 100 µM | GI50 [9]: > 100 µM | GI50 [13]: > 100 µM

SMILES: COc1cc2c(cc1OC)C1(c3cc(OC)c(OC)c(OC)c3)OCC13C1COC2C13 (stereo unspecified)
GI50 [2]: 29.5 µM | GI50 [4]: 19.5 µM | GI50 [5]: 31.6 µM | GI50 [6]: 30.2 µM | GI50 [1]: 41.7 µM | GI50 [8]: 70.8 µM | GI50 [9]: 69.2 µM | GI50 [11]: 34.7 µM | GI50 [13]: 28.2 µM

SMILES: COc1ccc([C@]23OC[C@H](Cc4cc(OC)c(OC)cc42)[C@@H]3C)cc1OC
GI50 [2]: 3.89 µM | GI50 [5]: 1.95 µM | GI50 [6]: 2.4 µM | GI50 [1]: 3.8 µM | GI50 [8]: 2.4 µM | GI50 [9]: 6.92 µM | GI50 [11]: 12 µM | GI50 [13]: 2.75 µM

SMILES: COc1cc2c(c(OC)c1OC)OC[C@H]1[C@H](CO)Cc3cc4c(cc3[C@@H]21)OCO4
GI50 [2]: 37.2 µM | GI50 [3, 14]: 42.7 µM | GI50 [4]: 19.1 µM | GI50 [5]: 20.9 µM | GI50 [6]: 25.1 µM | GI50 [7]: 39.8 µM | GI50 [1]: 30.9 µM | GI50 [8]: 52.5 µM | GI50 [9]: 25.7 µM | GI50 [10]: 47.9 µM | GI50 [11]: 44.7 µM | GI50 [12]: 5.13 µM | GI50 [13]: 30.2 µM

SMILES: COc1cc2c(c(OC)c1OC)OC[C@@H]1[C@H]2c2cc3c(cc2C[C@H]1C)OCO3
GI50 [2]: > 75.9 µM | GI50 [3, 14]: 12.3 µM | GI50 [4]: 11.5 µM | GI50 [5]: 20.9 µM | GI50 [6]: 33.1 µM | GI50 [7]: 37.2 µM | GI50 [1]: 38 µM | GI50 [8]: > 75.9 µM | GI50 [9]: 30.2 µM | GI50 [10]: > 75.9 µM | GI50 [11]: > 75.9 µM | GI50 [12]: 19.1 µM | GI50 [13]: 31.6 µM

Continued, in another order:

GI50 [1]: 4.07 µM
SMILES: COc1cc([C@]23OC[C@H](Cc4cc5c(cc42)OCO5)[C@@H]3CO)cc(OC)c1OC
GI50 [2]: 2.63 µM | GI50 [3, 14]: 2.69 µM | GI50 [4]: 0.295 µM | GI50 [5]: 2.51 µM | GI50 [6]: 1.45 µM | GI50 [7]: 23.4 µM | GI50 [8]: 4.37 µM | GI50 [9]: 4.27 µM | GI50 [10]: 6.17 µM | GI50 [12]: 0.589 µM | GI50 [13]: 2.88 µM

GI50 [1]: 0.851 µM
SMILES: COc1cc([C@]23OC[C@H](Cc4cc5c(cc42)OCO5)[C@@H]3C)cc(OC)c1OC
GI50 [2]: 0.479 µM | GI50 [3]: 0.38 µM | GI50 [6]: 0.186 µM | GI50 [7]: 0.38 µM | GI50 [8]: 0.794 µM | GI50 [9]: 0.407 µM | GI50 [10]: 2.14 µM | GI50 [11]: 5.37 µM | GI50 [12]: 0.148 µM | GI50 [13]: 0.437 µM

GI50 [1]: 47.9 µM
SMILES: COc1cc2c(cc1OC)[C@]1(c3cc(OC)c(OC)c(OC)c3)OC[C@H](C2)[C@@H]1CO
GI50 [2]: 30.2 µM | GI50 [4]: 6.76 µM | GI50 [5]: 17.8 µM | GI50 [6]: 24 µM | GI50 [7]: 77.6 µM | GI50 [8]: 47.9 µM | GI50 [9]: 63.1 µM | GI50 [10]: 43.7 µM | GI50 [11]: 58.9 µM | GI50 [12]: 44.7 µM | GI50 [13]: 30.2 µM

GI50 [1]: 0.0182 µM
SMILES: COc1cc(C23OCC24C2COC(c5cc6c(cc53)OCO6)C24)cc(OC)c1OC (stereo unspecified)
GI50 [2]: < 0.01 µM | GI50 [4]: < 0.01 µM | GI50 [5]: < 0.01 µM | GI50 [6]: < 0.01 µM | GI50 [8]: < 0.01 µM | GI50 [9]: < 0.01 µM | GI50 [13]: < 0.01 µM

GI50 [1]: 32.4 µM
SMILES: COc1cc([C@@H]2c3cc4c(cc3[C@H]3OC[C@@H]2[C@@H]3CO)OCO4)cc(OC)c1OC
GI50 [2]: 30.2 µM | GI50 [4]: 6.76 µM | GI50 [5]: 17.8 µM | GI50 [6]: 24 µM | GI50 [8]: 47.9 µM | GI50 [9]: 18.2 µM | GI50 [11]: 58.9 µM | GI50 [13]: 30.2 µM

GI50 [1]: 3.89 µM
SMILES: COc1cc([C@]23OC[C@H](Cc4cc5c(cc42)OCO5)[C@@H]3COC(C)=O)cc(OC)c1OC
GI50 [2]: 4.57 µM | GI50 [3, 14]: 2 µM | GI50 [4]: 0.468 µM | GI50 [5]: 1.74 µM | GI50 [6]: 2.14 µM | GI50 [7]: 4.27 µM | GI50 [8]: 4.27 µM | GI50 [9]: 2.95 µM | GI50 [10]: 4.37 µM | GI50 [11]: 5.01 µM | GI50 [12]: 0.759 µM | GI50 [13]: 2.34 µM

GI50 [1]: 10.5 µM
SMILES: COc1cc([C@]23OC[C@H](Cc4cc5c(cc42)OCO5)[C@H]3CO)cc(OC)c1OC
GI50 [2]: 4.47 µM | GI50 [4]: 7.41 µM | GI50 [5]: 3.89 µM | GI50 [6]: 0.182 µM | GI50 [8]: 0.219 µM | GI50 [9]: 0.0776 µM | GI50 [11]: 4.79 µM | GI50 [13]: 0.0437 µM

GI50 [1]: 23.4 µM
SMILES: COc1cc([C@@H]2c3cc4c(cc3[C@@H]3OC[C@H]2[C@@H]3CO)OCO4)cc(OC)c1OC
GI50 [2]: 39.8 µM | GI50 [4]: 3.89 µM | GI50 [5]: 15.5 µM | GI50 [6]: 14.5 µM | GI50 [8]: 19.1 µM | GI50 [9]: 26.9 µM | GI50 [11]: 31.6 µM | GI50 [13]: 29.5 µM

GI50 [1]: 12.3 µM
SMILES: COc1cc([C@]23OC[C@H](Cc4cc5c(cc42)OCO5)[C@H]3COC(C)=O)cc(OC)c1OC
GI50 [4]: 1.86 µM | GI50 [5]: 19.1 µM | GI50 [8]: 25.1 µM | GI50 [9]: 10 µM | GI50 [11]: 25.7 µM | GI50 [13]: 13.8 µM
